pIC50: −log10 of the molar value.
Key:
[1] = species: Rattus norvegicus; test: Percent of maximal extent of inhibition was calculated by fitting [35S]TBPS inhibition data to a sigmoid function (rat brain cortical P2 membranes).; assay type: functional
Outline: (§1)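 Rat cortical P2 membranes washed in 200 mM NaCl/50 mM Na-K phosphate pH 7.4. Incubated with 2 nM [35S]TBPS, 5 µM GABA and compound at nine concentrations from 1 nM to 10 µM final (DMSO 0.5% final), 90 min at room temperature. Nonspecific binding was defined with 2 µM unlabeled TBPS. Read-out was filtration and scintillation counting. IC50 and Imax came from partial or full inhibition fits chosen by F-test. Values are mean ± SEM of 3-9 experiments.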

[2] = target: GABA-A receptor; anion channel; test: Ability to allosterically modulate the binding of [35S]TBPS to gamma-aminobutyric-acid A receptor in rat brain cortical P2 membranes.; assay type: cell membranes, Membrane; outline: as §1

Q: With `CC(C)(C)OC(=O)c1ncn2c1C1CCCN1C(=O)c1c(Br)cccc1-2` (stereo not drawn) as the compound, how does the Imax [1] read?
A: 27%

Q: And the pIC50 [2]?
A: 8.21

Q: Which results are given for `CC[C@@]1(O)CC[C@@]2(C)[C@@H](CC[C@@H]3[C@@H]2CC[C@]2(C)[C@@H](C(C)=O)CC[C@@H]32)C1`?
A: Imax [1]: 69%; pIC50 [2]: 6.59

Q: What does the source list for `C#C[C@@]1(O)CC[C@@]2(C)[C@@H](CC[C@@H]3[C@@H]2CC[C@]2(C)[C@@H](C(C)=O)CC[C@@H]32)C1`?
A: Imax [1]: 93%; pIC50 [2]: 7.19

Q: Which results are given for `CCC[C@@]1(O)CC[C@@]2(C)[C@@H](CC[C@@H]3[C@@H]2CC[C@]2(C)[C@@H](C(C)=O)CC[C@@H]32)C1`?
A: Imax [1]: 42%; pIC50 [2]: 6.76

Q: `C=CC[C@@]1(O)CC[C@@]2(C)[C@@H](CC[C@@H]3[C@@H]2CC[C@]2(C)[C@@H](C(C)=O)CC[C@@H]32)C1` was tested. Which Imax [1] did it give?
A: 59%

Q: What about the pIC50 [2] of the same compound?
A: 6.64

Q: For `C#C[C@@]1(O)CC[C@@]2(C)[C@H](CC[C@@H]3[C@@H]2CC[C@]2(C)[C@@H](C(C)=O)CC[C@@H]32)C1`, which Imax [1] is on record?
A: 101%

Q: What does the source list for `CC(=O)[C@H]1CC[C@H]2[C@@H]3CC[C@H]4C[C@@](O)(CI)CC[C@]4(C)[C@H]3CC[C@]12C`?
A: Imax [1]: 50%; pIC50 [2]: 6.15

Q: How did the Imax [1] turn out when `CC(=O)[C@H]1CC[C@H]2[C@@H]3CC[C@@H]4C[C@](C)(O)CC[C@]4(C)[C@H]3CC[C@]12C` was run?
A: 104%

Q: What does the source list for `CC[C@@]1(O)CC[C@@]2(C)[C@H](CC[C@@H]3[C@@H]2CC[C@]2(C)[C@@H](C(C)=O)CC[C@@H]32)C1`?
A: Imax [1]: 95%; pIC50 [2]: 6.87

Q: For `CC(=O)[C@H]1CC[C@H]2[C@@H]3CC[C@H]4C[C@@](O)(CBr)CC[C@]4(C)[C@H]3CC[C@]12C`, which Imax [1] is on record?
A: 44%

Q: And the pIC50 [2]?
A: 6.65

Q: What does the source list for `C=CCC[C@@]1(O)CC[C@@]2(C)[C@@H](CC[C@@H]3[C@@H]2CC[C@]2(C)[C@@H](C(C)=O)CC[C@@H]32)C1`?
A: Imax [1]: 59%; pIC50 [2]: 6.49

Q: With `CC(=O)[C@H]1CC[C@H]2[C@@H]3CC[C@H]4C[C@@](O)(CF)CC[C@]4(C)[C@H]3CC[C@]12C` as the compound, how does the Imax [1] read?
A: 79%

Q: And the pIC50 [2]?
A: 6.64

Q: Which results are given for `CC(=O)[C@H]1CC[C@H]2[C@@H]3CC[C@H]4C[C@@](O)(CC(N)=O)CC[C@]4(C)[C@H]3CC[C@]12C`?
A: Imax [1]: 28%; pIC50 [2]: < 5.00

Q: For `COC[C@@]1(O)CC[C@@]2(C)[C@@H](CC[C@@H]3[C@@H]2CC[C@]2(C)[C@@H](C(C)=O)CC[C@@H]32)C1`, which Imax [1] is on record?
A: 104%

Q: And the pIC50 [2]?
A: 7.12

Q: `C#CC[C@@]1(O)CC[C@@]2(C)[C@@H](CC[C@@H]3[C@@H]2CC[C@]2(C)[C@@H](C(C)=O)CC[C@@H]32)C1` was tested. Which Imax [1] did it give?
A: 43%

Q: What about the pIC50 [2] of the same compound?
A: 7.30

Q: For `C=C[C@@]1(O)CC[C@@]2(C)[C@H](CC[C@@H]3[C@@H]2CC[C@]2(C)[C@@H](C(C)=O)CC[C@@H]32)C1`, which Imax [1] is on record?
A: 103%

Q: And the pIC50 [2]?
A: 7.37

Q: `CC(=O)[C@H]1CC[C@H]2[C@@H]3CC[C@H]4C[C@@](O)(CCl)CC[C@]4(C)[C@H]3CC[C@]12C` was tested. Which Imax [1] did it give?
A: 33%

Q: And the pIC50 [2]?
A: 7.15

Q: How did the Imax [1] turn out when `CCOC[C@@]1(O)CC[C@@]2(C)[C@@H](CC[C@@H]3[C@@H]2CC[C@]2(C)[C@@H](C(C)=O)CC[C@@H]32)C1` was run?
A: 104%

Q: What about the pIC50 [2] of the same compound?
A: 6.64

Q: For `C=C[C@@]1(O)CC[C@@]2(C)[C@@H](CC[C@@H]3[C@@H]2CC[C@]2(C)[C@@H](C(C)=O)CC[C@@H]32)C1`, which Imax [1] is on record?
A: 94%

Q: And the pIC50 [2]?
A: 6.92

Q: `CN1C(=O)CN=C(c2ccccc2)c2cc(Cl)ccc21` was tested. Which Imax [1] did it give?
A: 49%

Q: Which Imax [1] does the source give for `C#CC[C@@]1(O)CC[C@@]2(C)[C@H](CC[C@@H]3[C@@H]2CC[C@]2(C)[C@@H](C(C)=O)CC[C@@H]32)C1` here?
A: 101%

Q: And the pIC50 [2]?
A: 6.67

Q: Which Imax [1] does the source give for `C=C=CC[C@@]1(O)CC[C@@]2(C)[C@@H](CC[C@@H]3[C@@H]2CC[C@]2(C)[C@@H](C(C)=O)CC[C@@H]32)C1` here?
A: 57%

Q: And the pIC50 [2]?
A: 6.44

Q: With `CCCOC[C@@]1(O)CC[C@@]2(C)[C@@H](CC[C@@H]3[C@@H]2CC[C@]2(C)[C@@H](C(C)=O)CC[C@@H]32)C1` as the compound, how does the Imax [1] read?
A: 94%

Q: What about the pIC50 [2] of the same compound?
A: 6.18

From ChEMBL document CHEMBL1130321, “Synthesis and in vitro activity of 3 beta-substituted-3 alpha-hydroxypregnan-20-ones: allosteric modulators of the GABAA receptor” (J Med Chem, 1997)
